KCNK9 block = human KCNK9 channel inhibition | HEK293 KCNK9, FluxOR thallium flux fluorescence; stronger effect = lower value | Q9NPC2 | hit rate 1.2% among 310,000 | B-score at 10 µM;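 active = ratio B-score over 3 SD below the library mean, with starting fluorescence within 5 SD of its mean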;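 also: negative B-score means less thallium flux so channel inhibition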
KCNK3 inh = human KCNK3 channel inhibition, primary screen | CHO-KCNK3 thallium flux, FluxOR fluorescence; stronger effect = lower value | B-score at 10 µM | hit rate 0.84% among 340,000 | AID 602410;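 active = B-score under library mean minus 4 SD, starting fluorescence ratio at most library mean plus 5 SD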;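 also: more negative B-score means stronger inhibition of thallium flux through KCNK3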
Kir21 block = inhibitors of mouse Kir2.1 inward-rectifier potassium channel. HEK293-Kir2.1, FluxOR thallium flux fluorescence; stronger effect = lower value. hit rate 0.85% among 310,000. P35561. B-score at 10 µM;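 active = fluorescence ratio B-score at or below minus 3 SD of library scores, with starting-brightness B-score within 2 SD, cut at about -4.2 in these data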;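 also: channel flux triggered by added potassium and thallium sulfate stimulus; B-score of peak minus minimum fluorescence over baseline after thallium stimulus; more negative B-score means stronger Kir2.1 block with less thallium influx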
KCNQ1 block = inhibitors of human KCNQ1 potassium channel. P51787. CHO-K1 KCNQ1, FluxOR thallium flux fluorescence; stronger effect = higher value. B-score at 10 µM. hit rate 1.3% among 310,000. AID 2642;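 active = compounds whose thallium flux B-score, printed positive for inhibition, exceeds three library SD while starting fluorescence stays within three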;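 also: channel opened by potassium depolarization with thallium stimulus after 20 min compound exposure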
hERG rescue = shields human hERG channel from block by proarrhythmic agents. Q12809. CHO-hERG, FluxOR thallium flux, dofetilide IC70 present. activation (rescue from dofetilide block), less the hit threshold, % at 10 µM. hit rate 0.51% among 310,000. AID 1511;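 active = activation above the mean of controls blocked by dofetilide plus 5 SD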;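 also: thallium influx through hERG after potassium depolarization seen as dye fluorescence rise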
KCNQ1 pot = potentiates or activates the human KCNQ1 potassium channel; hit rate 0.35% among 310,000; P51787; CHO-K1 KCNQ1, thallium flux FluxOR fluorescence; stronger effect = higher value; B-score at 10 µM; AID 2648;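 active = fluorescence ratio B-score, a plate-corrected score, at least three library SD, with initial intensity B-score within 5 SD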
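Test system: CHO-K1 cells stably expressing KCNQ1 / Medium: assay buffer / Also added: depolarizing K+/Tl+ stimulus, K2SO4 and Tl2SO4 each 12.5 mM in 5x stock / Incubation: 90 min dye loading and 20 min compound exposure, both at room temperature / Signal: thallium influx via FluxOR fluorescence, kinetic imaging / Evaluation: B score of baseline-normalized fluorescence ratio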
* marks the source's active call; other numbers are inactive results; i = inactive; · = not tested or not shown. A selection: hits, their analogues and other compounds. The true share with any hit is near 3.7%.

SMILES	KCNK9 block	KCNK3 inh	Kir21 block	KCNQ1 block	hERG rescue	KCNQ1 pot
CCc1ccc(OCC(=O)Nc2ccncc2)c(Br)c1	i	i	-0.15	i	-8	i
Clc1ccccc1CSc1nncn1NC/C=C/c1ccccc1	i	i	-6.6*	i	-11	i
CCCOc1ccc(C(=O)NNC(=S)NC(=O)c2ccccc2)cc1	i	i	0.88	i	17*	34*
O=C(COc1ccc(F)cc1)NCCNC(=O)COc1ccc(F)cc1	·	i	·	·	·	·
Cc1cccc(NC(=S)NC(=O)c2cc(-c3ccccc3)nc3ccccc23)c1	i	i	0.96	i	6.1*	18*
CC(=O)NN1C(=O)/C(=C\c2ccc(Br)o2)SC1=S	i	i	-5*	i	-12	i
Cc1ccc(NC(=O)CSc2nnc(Cc3ccccc3)c(=O)[nH]2)c(C)c1	i	i	0.06	i	-11	i
O=C(Nc1nnc(-c2ccc(F)cc2)o1)c1cc(Cl)sc1Cl	i	i	-0.7	i	10*	23*
COc1cc(CSC)nc(-c2ccccc2)n1	i	i	0.34	i	-6	i
CN(C(=O)/C=C/c1ccccc1)C1CCCCC1	i	i	-0.1	i	-3	i
CC(C)(C)C(=O)NCCCc1nc2ccccc2n1CCCOc1ccc(Cl)cc1	-7.3*	i	-2.5	i	-10	i
O=C(Nc1ccc(Br)cc1)c1cccc(S(=O)(=O)Nc2ccccn2)c1	i	i	1.1	i	-8	i
Cc1cc(Cl)c(C(=O)Nc2cccc(C(F)(F)F)c2)c(C)n1	i	i	1.9	i	-5	i
CCOC(=O)CS(=O)(=O)c1nc(-c2ccc(F)cc2)cc(C(F)(F)F)n1	i	i	-4.5*	i	-26	9*
CCC(=O)Nc1cc(-c2nn3c(C)nnc3s2)ccc1C	i	i	-0.21	i	-4	8*
O=[N+]([O-])c1ccc(O)c(/C=N/n2c(CO)nc3ccccc32)c1	i	i	0.66	i	-9	i
CC(=O)Nc1cccc(NC(=O)Nc2ccc(C)c(Cl)c2)c1	i	i	2	i	0	i
Cc1cc(OCC(=O)OCC(=O)N(C)c2c(N)n(Cc3ccccc3)c(=O)[nH]c2=O)ccc1Cl	i	i	0.13	i	-15	i
CCCCCCc1cc2cc(C(=O)OCC)c(=O)oc2cc1O	i	i	-0.25	8*	-4	i
COCCCNCCCOc1ccc(Cl)cc1C(C)(C)C	i	i	-5.1*	i	-10	i
CC1(C)C2CC[C@]3(C)C(CC=C4[C@@H]5C[C@@](C)(CO)[C@@H](O)C[C@]5(C(=O)O)CC[C@]43C)[C@@]2(C)CC[C@@H]1O (stereo partly drawn)	i	·	0.01	i	-13	i
Cc1ccc(S(=O)(=O)N2[C@@H](c3ccc(Cl)cc3)C(C(=O)O)=CC[C@H]2c2ccc(Cl)cc2)cc1	·	i	·	·	·	·
CCCCCCCCCCC(=O)NNC(=O)c1c(O)c2ccccc2n(CC)c1=O	i	·	2.1	i	-7	i
NS(=O)(=O)c1ccc(CCNC(=O)CSc2ccc3ccccc3c2)cc1	i	i	0.78	i	11*	i
O=C(CN(Cc1ccc(Br)cc1)S(=O)(=O)c1ccccc1)NCC1CCCO1 (stereo not drawn)	i	i	-0.36	i	-9	i
SMILES	KCNK9 block	KCNK3 inh	Kir21 block	KCNQ1 block	hERG rescue	KCNQ1 pot
COc1ccc(NC(=O)c2cccc(S(=O)(=O)N3CCOCC3)c2)cn1	-6.9*	i	0.1	i	-4	i
CC1CC(C)CN(S(=O)(=O)N2CCCC(C(=O)NCCc3ccccc3)C2)C1 (stereo not drawn)	i	i	0	i	-1	i
CN(C(=O)COC(=O)CSc1cc(Cl)ccc1Cl)c1c(N)n(Cc2ccccc2)c(=O)[nH]c1=O	i	i	0.25	i	-1	i
CCCOC(=O)c1cc(NC(=O)/C=C/c2ccccc2)ccc1O	-9.4*	·	-0.27	i	-19	i
CC(=O)N(\C=C/C=C/C=C1\Sc2ccccc2C1=O)c1ccccc1	i	i	0	7*	-13	i
COc1cc(OC)cc(-c2nc3ccccc3c(=O)n2OC(=O)c2ccc(C)c(C)c2)c1	i	i	0	7*	-3	i
CCc1ccc(C(O)(CNCc2ccccc2)c2ccccc2)cc1 (stereo not drawn)	i	i	-8.9*	i	-13	i
Cc1c(OC(C)C(=O)NCC(O)c2ccccc2)ccc2c3c(c(=O)oc12)CCC3 (stereo not drawn)	i	i	0.87	i	-5	i
O=C(O)CC(NC(=O)C1CCCCC1)c1cc([N+](=O)[O-])ccc1Cl (stereo not drawn)	i	i	0.31	12*	-17	i
CC(C)Oc1ccccc1OCCCOc1cccc2cccnc12	i	i	-6.6*	i	-20	i
CN(C)CC1(C)Cc2ccsc2C1O (stereo not drawn)	·	i	·	·	·	·
CCOCCCN(C(=O)Cn1nnc(-c2ccc(OC)c(OC)c2)n1)C(C(=O)NCC1CCCO1)c1ccc(F)cc1 (stereo not drawn)	i	i	-0.02	i	-9	i
Cc1ccc(C)c(OCc2n[nH]c(=S)o2)c1	i	i	0.11	i	-11	i
COc1ccc(C(=O)N=C2SC3CS(=O)(=O)CC3N2c2ccc(N(C)C)cc2)cc1OC (stereo not drawn)	i	i	-0.56	i	-2	i
Cc1ccc2cc(C#N)c(N3CCCN(C(=O)C4CCCO4)CC3)nc2c1C (stereo not drawn)	i	i	-5.7*	i	-30	i
CCCOc1ccc(C(=O)NNC(=S)NC(=O)c2ccco2)cc1	i	i	-0.62	i	18*	12*
O=C(c1ccco1)N1CCC(c2nc3c(nnn3Cc3c(Cl)cccc3Cl)c(=O)[nH]2)CC1	i	i	1.5	i	-5	i
N#Cc1c[nH]n2c(=O)c3c(nc12)CCCC3	i	·	-0.12	i	5.4*	i
Cn1nc(-c2ccc(N3CCOCC3)c(NS(=O)(=O)c3ccc(Cl)cc3)c2)c2ccccc2c1=O	·	-10*	·	·	·	·
CN1CCN(c2oc(Cc3cccc4ccccc34)nc2C#N)CC1	i	i	-0.22	i	2	i
COc1ccc(-c2nnc(CSc3nc4ccccc4c(=O)n3CC(C)C)o2)cc1OC	i	-9.5*	-0.86	i	-5	i
N#Cc1cccc(S(=O)(=O)NCc2nnc3ccccn23)c1	·	i	·	·	·	·
